According to the M2OR odorant receptor database:

Experiments:
Details in all cases: stereoisomer not certain
OR10J5 (Homo sapiens) = target: T1, OR10J5 (Homo sapiens) (UniProt Q8NHC4)
T1 sequence (whole entry): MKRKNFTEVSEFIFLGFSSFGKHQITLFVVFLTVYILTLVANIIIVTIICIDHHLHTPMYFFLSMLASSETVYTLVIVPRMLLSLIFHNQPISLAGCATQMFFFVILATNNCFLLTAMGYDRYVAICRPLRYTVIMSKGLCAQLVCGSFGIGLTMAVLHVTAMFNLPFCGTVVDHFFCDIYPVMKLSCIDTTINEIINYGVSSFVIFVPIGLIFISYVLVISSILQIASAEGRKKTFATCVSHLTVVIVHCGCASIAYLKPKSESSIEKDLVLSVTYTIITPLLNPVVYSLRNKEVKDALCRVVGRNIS
Outline: (§1)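 Transient luciferase assays in mammalian cell lines were common, though methods varied by source. The values come from published papers and their supplementary material, with extra details from the original authors when needed. Responsive refers to a measured signal the original authors judged statistically different from baseline, and non-responsive (inactive) to the remainder.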

OR10G2 (Homo sapiens) = OR10G2 (Homo sapiens) (UniProt Q8NGC3)
Outline: as §1

OR10G3 (Homo sapiens) = OR10G3 (Homo sapiens) (UniProt Q8NGC4)
Outline: as §1

OR10G4 (Homo sapiens) = OR10G4 (Homo sapiens) (UniProt Q8NGN3)
Outline: as §1

OR10G6 (Homo sapiens) = OR10G6 (Homo sapiens) (UniProt Q8NH81)
Outline: as §1

OR10G7 (Homo sapiens) = OR10G7 (Homo sapiens) (UniProt Q8NGN6)
Outline: as §1

OR10G8 (Homo sapiens) = OR10G8 (Homo sapiens) (UniProt Q8NGN5)
Outline: as §1

OR10G9 (Homo sapiens) = OR10G9 (Homo sapiens) (UniProt Q8NGN4)
Outline: as §1

OR10H1 (Homo sapiens) = OR10H1 (Homo sapiens) (UniProt Q9Y4A9)
Outline: as §1

OR10H2 (Homo sapiens) = target: T2, OR10H2 (Homo sapiens) (UniProt O60403)
T2 sequence (whole entry): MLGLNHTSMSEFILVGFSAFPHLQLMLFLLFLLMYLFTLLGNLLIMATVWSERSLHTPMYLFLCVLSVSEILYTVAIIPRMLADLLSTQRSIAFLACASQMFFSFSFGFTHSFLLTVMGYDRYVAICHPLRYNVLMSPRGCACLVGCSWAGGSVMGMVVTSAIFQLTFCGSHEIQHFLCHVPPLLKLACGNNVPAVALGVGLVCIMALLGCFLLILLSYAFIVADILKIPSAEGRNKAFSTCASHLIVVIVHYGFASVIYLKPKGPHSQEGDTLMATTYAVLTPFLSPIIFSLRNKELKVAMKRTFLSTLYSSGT
Outline: as §1

OR10H3 (Homo sapiens) = OR10H3 (Homo sapiens) (UniProt O60404)
Outline: as §1

OR10H4 (Homo sapiens) = OR10H4 (Homo sapiens) (UniProt Q8NGA5)
Outline: as §1

OR10H5 (Homo sapiens) = OR10H5 (Homo sapiens) (UniProt Q8NGA6)
Outline: as §1

OR10J3 (Homo sapiens) = OR10J3 (Homo sapiens) (UniProt Q5JRS4)
Outline: as §1

OR10J4 (Homo sapiens) = OR10J4 (Homo sapiens) (UniProt P0C629)
Outline: as §1

OR10K1 (Homo sapiens) = OR10K1 (Homo sapiens) (UniProt Q8NGX5)
Outline: as §1

OR10K2 (Homo sapiens) = OR10K2 (Homo sapiens) (UniProt Q6IF99)
Outline: as §1

OR10P1 (Homo sapiens) = OR10P1 (Homo sapiens) (UniProt Q8NGE3)
Outline: as §1

OR10D3 (Homo sapiens) = OR10D3 (Homo sapiens) (UniProt Q8NH80)
Outline: as §1

OR10J1 (Homo sapiens) = OR10J1 (Homo sapiens) (UniProt P30954)
Outline: as §1

Measured: odorant receptor agonist call

Chain of OR10G3 (Homo sapiens) (Q8NGC4 whole entry): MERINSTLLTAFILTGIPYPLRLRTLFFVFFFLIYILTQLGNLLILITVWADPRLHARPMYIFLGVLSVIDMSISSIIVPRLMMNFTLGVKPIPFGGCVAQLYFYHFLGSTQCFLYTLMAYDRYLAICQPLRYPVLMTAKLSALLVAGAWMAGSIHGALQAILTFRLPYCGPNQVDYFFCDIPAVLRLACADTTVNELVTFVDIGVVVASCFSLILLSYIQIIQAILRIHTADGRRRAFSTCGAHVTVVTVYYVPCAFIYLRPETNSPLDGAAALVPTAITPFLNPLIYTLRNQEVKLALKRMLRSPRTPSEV
Chain of OR10H4 (Homo sapiens) (Q8NGA5 whole entry): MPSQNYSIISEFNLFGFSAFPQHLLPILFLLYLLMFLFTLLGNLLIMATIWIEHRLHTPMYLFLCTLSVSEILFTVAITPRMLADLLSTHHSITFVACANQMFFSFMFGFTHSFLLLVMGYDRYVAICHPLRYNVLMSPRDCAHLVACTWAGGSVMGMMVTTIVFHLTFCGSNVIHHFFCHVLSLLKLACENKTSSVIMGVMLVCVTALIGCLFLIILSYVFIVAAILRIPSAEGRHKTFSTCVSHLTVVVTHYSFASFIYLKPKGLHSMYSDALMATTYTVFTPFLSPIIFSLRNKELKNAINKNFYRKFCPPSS
Chain of OR10K1 (Homo sapiens) (Q8NGX5 whole entry): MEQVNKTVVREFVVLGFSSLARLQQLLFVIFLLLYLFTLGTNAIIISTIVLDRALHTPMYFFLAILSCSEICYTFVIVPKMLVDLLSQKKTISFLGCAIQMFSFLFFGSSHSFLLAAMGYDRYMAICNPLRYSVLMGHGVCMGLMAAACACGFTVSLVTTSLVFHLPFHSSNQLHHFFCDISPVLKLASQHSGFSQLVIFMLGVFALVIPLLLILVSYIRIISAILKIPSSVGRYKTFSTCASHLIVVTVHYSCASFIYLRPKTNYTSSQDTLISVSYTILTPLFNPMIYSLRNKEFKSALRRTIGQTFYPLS
Chain of OR10H5 (Homo sapiens) (Q8NGA6 whole entry): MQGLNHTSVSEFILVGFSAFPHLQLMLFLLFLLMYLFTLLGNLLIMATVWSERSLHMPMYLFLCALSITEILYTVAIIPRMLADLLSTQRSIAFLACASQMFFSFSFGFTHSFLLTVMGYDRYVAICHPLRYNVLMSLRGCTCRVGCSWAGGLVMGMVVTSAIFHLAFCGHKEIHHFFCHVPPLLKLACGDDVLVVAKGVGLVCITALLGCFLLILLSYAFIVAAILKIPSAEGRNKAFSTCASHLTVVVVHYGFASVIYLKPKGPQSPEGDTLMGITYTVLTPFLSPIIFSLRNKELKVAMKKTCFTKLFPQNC
Chain of OR10H1 (Homo sapiens) (Q9Y4A9 whole entry): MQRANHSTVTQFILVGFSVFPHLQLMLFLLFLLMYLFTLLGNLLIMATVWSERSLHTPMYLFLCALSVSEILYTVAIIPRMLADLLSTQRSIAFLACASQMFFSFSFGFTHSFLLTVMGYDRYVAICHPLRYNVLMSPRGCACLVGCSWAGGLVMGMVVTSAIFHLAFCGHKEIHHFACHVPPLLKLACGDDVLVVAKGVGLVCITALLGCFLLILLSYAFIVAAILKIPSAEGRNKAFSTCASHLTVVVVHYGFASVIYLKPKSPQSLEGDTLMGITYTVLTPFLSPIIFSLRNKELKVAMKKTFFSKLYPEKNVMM
Chain of OR10G7 (Homo sapiens) (Q8NGN6 whole entry): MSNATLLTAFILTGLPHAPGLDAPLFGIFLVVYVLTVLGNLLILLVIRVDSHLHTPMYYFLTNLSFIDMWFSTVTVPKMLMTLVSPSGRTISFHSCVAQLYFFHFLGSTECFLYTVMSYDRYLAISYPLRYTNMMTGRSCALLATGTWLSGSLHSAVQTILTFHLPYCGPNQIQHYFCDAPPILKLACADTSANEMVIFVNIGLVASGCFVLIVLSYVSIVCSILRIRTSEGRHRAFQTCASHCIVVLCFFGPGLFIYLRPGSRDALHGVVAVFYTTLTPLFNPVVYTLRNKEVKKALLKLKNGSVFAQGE
Chain of OR10P1 (Homo sapiens) (Q8NGE3 whole entry): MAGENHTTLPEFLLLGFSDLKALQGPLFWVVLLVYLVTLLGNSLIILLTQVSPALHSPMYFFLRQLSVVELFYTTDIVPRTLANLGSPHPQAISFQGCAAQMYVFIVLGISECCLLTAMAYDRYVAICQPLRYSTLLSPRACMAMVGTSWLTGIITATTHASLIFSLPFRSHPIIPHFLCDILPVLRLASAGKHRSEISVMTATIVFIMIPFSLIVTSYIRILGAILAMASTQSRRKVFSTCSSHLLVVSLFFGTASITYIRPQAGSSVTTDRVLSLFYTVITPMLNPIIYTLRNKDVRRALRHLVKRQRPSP
Chain of OR10G2 (Homo sapiens) (Q8NGC3 whole entry): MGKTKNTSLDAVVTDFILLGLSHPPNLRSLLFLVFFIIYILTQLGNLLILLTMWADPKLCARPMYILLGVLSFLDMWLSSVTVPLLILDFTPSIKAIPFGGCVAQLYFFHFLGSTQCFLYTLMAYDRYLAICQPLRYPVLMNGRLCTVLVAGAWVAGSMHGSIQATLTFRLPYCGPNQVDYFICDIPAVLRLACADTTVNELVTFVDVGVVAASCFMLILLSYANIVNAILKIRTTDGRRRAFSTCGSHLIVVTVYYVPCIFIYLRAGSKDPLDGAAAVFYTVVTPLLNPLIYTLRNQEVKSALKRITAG
Chain of OR10G9 (Homo sapiens) (Q8NGN4 whole entry): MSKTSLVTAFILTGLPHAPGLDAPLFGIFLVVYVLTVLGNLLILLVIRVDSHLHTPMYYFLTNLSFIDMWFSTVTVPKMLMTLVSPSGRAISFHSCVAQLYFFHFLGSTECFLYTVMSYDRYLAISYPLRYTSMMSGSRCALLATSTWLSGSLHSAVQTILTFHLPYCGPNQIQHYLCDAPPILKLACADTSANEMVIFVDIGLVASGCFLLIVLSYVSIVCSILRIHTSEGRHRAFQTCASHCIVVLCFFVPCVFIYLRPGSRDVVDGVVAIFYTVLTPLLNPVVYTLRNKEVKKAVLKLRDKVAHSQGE
Chain of OR10G8 (Homo sapiens) (Q8NGN5 whole entry): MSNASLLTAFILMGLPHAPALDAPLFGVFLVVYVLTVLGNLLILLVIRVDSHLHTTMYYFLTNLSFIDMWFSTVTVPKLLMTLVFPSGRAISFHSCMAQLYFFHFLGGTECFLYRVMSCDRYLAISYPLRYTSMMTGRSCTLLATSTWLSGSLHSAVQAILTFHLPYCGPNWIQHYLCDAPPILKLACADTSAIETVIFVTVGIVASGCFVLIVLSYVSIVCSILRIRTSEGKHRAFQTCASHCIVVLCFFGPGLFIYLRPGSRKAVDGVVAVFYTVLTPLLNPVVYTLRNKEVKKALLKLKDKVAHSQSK
Chain of OR10J3 (Homo sapiens) (Q5JRS4 whole entry): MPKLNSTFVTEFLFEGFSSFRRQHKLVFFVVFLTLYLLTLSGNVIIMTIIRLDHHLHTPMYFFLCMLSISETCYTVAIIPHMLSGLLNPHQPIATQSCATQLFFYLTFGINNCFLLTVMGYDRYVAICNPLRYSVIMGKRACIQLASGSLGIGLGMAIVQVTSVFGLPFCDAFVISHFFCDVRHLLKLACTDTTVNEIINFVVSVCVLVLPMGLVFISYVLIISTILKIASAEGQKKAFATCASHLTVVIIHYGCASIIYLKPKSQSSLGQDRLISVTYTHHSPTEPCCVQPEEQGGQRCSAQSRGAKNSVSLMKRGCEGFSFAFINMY
Chain of OR10G4 (Homo sapiens) (Q8NGN3 whole entry): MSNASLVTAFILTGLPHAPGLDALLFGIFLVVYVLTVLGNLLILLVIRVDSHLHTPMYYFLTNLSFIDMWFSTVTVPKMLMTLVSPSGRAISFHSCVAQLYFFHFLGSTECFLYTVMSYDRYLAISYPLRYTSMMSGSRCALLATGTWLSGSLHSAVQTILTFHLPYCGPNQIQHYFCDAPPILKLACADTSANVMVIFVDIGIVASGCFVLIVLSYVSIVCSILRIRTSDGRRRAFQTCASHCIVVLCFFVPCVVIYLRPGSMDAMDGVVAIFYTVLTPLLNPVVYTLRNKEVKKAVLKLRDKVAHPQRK
Chain of OR10H3 (Homo sapiens) (O60404 whole entry): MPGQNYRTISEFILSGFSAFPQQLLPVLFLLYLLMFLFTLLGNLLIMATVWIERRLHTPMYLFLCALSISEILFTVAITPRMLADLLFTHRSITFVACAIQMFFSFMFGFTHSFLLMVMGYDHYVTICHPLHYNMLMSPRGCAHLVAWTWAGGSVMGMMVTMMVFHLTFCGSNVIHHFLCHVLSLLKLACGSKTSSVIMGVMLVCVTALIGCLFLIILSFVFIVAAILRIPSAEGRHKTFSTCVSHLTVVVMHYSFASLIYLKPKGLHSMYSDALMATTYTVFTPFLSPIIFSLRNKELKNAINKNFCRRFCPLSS
Chain of OR10G6 (Homo sapiens) (Q8NH81 whole entry): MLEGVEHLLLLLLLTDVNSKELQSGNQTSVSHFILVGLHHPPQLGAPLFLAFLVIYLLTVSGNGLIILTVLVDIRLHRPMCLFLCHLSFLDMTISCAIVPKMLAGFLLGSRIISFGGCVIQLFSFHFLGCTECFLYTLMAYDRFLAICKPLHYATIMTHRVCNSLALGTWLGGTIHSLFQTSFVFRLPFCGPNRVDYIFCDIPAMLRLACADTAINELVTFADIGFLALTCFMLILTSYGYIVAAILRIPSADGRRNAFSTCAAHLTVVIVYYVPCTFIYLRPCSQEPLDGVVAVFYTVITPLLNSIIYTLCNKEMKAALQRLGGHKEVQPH
Chain of OR10J1 (Homo sapiens) (P30954 whole entry): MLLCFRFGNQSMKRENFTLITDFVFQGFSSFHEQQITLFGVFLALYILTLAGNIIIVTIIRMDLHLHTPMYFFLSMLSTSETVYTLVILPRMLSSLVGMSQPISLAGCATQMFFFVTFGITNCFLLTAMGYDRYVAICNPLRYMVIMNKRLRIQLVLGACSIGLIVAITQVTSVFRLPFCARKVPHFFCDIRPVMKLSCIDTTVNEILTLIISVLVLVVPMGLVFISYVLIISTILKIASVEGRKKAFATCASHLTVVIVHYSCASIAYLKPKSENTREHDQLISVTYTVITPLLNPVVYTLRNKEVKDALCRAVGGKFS

CCC1CCC(=O)O1 (stereo not given)
inactive: OR10J5 (Homo sapiens)

C=CCc1ccccc1
inactive: OR10J5 (Homo sapiens)

Cc1c([N+](=O)[O-])c(C)c([N+](=O)[O-])c(C(C)(C)C)c1[N+](=O)[O-]
not listed: OR10D3 (Homo sapiens) | OR10J1 (Homo sapiens)
inactive: all other assays above

O=c1cc(O)c2ccccc2o1
inactive: OR10J5 (Homo sapiens)

O=CC=Cc1ccccc1
active: OR10H2 (Homo sapiens)

C=CCOC(=O)Cc1ccccc1
not listed: OR10J4 (Homo sapiens) | OR10K2 (Homo sapiens)
inactive: all other assays above
